Data reported in ChEMBL document CHEMBL1126762, “Synthesis and anaerobic activity of novel 1-carba-1-dethiacephalosporins” (J Med Chem, 1993).
≈ marks a conversion by molar mass, not a printed value.

What was measured:
Eikenella corrodens = experiment: Antibacterial activity against anaerobic Bacteroides corrodens 1874; format: functional
Outline: (§1)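 MIC by agar dilution following the NCCLS M11-A2 (2nd ed.) procedure for antimicrobial testing of anaerobic bacteria.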

Phocaeicola vulgatus = experiment: Antibacterial activity against anaerobic Bacteroides vulgatus 1211; format: functional; outline: as §1
[1] = test system: Bacteroides thetaiotaomicron; experiment: Antibacterial activity against anaerobic Bacteroides thetaiotaomicron 1438; format: functional; outline: as §1
[2] = test system: Prevotella melaninogenica; experiment: Antibacterial activity against anaerobic Bacteroides melaninogenicus 1856/28; format: functional; outline: as §1
[3] = test system: Prevotella melaninogenica; experiment: Antibacterial activity against anaerobic Bacteroides melaninogenicus 2736; format: functional; outline: as §1
Bacteroides fragilis [4] = experiment: Antibacterial activity against anaerobic Bacteroides fragilis 111; format: functional; outline: as §1
Bacteroides fragilis [5] = experiment: Antibacterial activity against anaerobic Bacteroides fragilis 1877; format: functional; outline: as §1
Bacteroides fragilis [6] = experiment: Antibacterial activity against anaerobic Bacteroides fragilis 1936B; format: functional; outline: as §1
Clostridioides difficile = experiment: Antibacterial activity against anaerobic Clostridium difficile 2994 strain; format: functional; outline: as §1
Clostridium perfringens = experiment: Antibacterial activity against anaerobic Clostridium perfringens 81; format: functional
Outline: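 Agar dilution MIC following NCCLS document M11-A2 (Vol. 10, no. 15), the method for antimicrobial testing of anaerobic bacteria; value reported as minimum inhibitory concentration.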

Clostridium septicum = experiment: Antibacterial activity against anaerobic Clostridium septicum 1128; format: functional; outline: as §1
Escherichia coli = experiment: Antibacterial activity against aerobic Escherichia coli EC14; format: functional
Outline: (§2)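 MIC by agar dilution following the NCCLS M7-A2 (2nd ed.) procedure for bacteria that grow aerobically.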

[7] = Antibacterial activity against anaerobic Eubacterium aerofaciens 1235; format: functional; settings: Collinsella aerofaciens; outline: as §1
Klebsiella aerogenes = experiment: Antibacterial activity against aerobic Enterobacter aerogenes C32; format: functional; outline: as §2
[8] = Antibacterial activity against anaerobic Fusobacterium symbiosum 1470; format: functional, fusobacterium symbosium; outline: as §1
[9] = test system: Fusobacterium necrophorum; experiment: Antibacterial activity against anaerobic Fusobacterium necrophorum 6054A; format: functional; outline: as §1
Haemophilus influenzae = experiment: Antibacterial activity against aerobic Haemophilus influenzae RES 76; format: functional; outline: as §2
Klebsiella pneumoniae = experiment: Antibacterial activity against aerobic Klebsiella pneumoniae X26; format: functional; outline: as §2
[10] = test system: Peptostreptococcus anaerobius; experiment: Antibacterial activity against anaerobic Peptostreptococcus anaerobius 1451; format: functional; outline: as §1
[11] = Antibacterial activity against anaerobic Peptostreptococcus intermedius 1264; format: functional; outline: as §1
Pseudomonas aeruginosa = experiment: Antibacterial activity against aerobic Pseudomonas aeruginosa X239 strain; format: functional; outline: as §2
[12] = Antibacterial activity against anaerobic Peptococcus asaccharolyticus 1302; format: functional; settings: Peptoniphilus asaccharolyticus; outline: as §1
Anaerococcus prevotii = experiment: Antibacterial activity against anaerobic Peptococcus prevoti 1281; format: functional; outline: as §1
Cutibacterium acnes = experiment: Antibacterial activity against anaerobic Propionibacterium acnes 79; format: functional; outline: as §1
[13] = test system: Staphylococcus epidermidis; experiment: Antibacterial activity against aerobic Staphylococcus epidermidis 222; format: functional; outline: as §2
Streptococcus pneumoniae = experiment: Antibacterial activity against aerobic Streptococcus pneumoniae PARK; format: functional; outline: as §2
Staphylococcus aureus = experiment: Antibacterial activity against aerobic Staphylococcus aureus X1.1 strain; format: functional; outline: as §2
[14] = Area under plasma time curve determined in male rat; format: ADME, organism-based
Outline: (§3)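 Male Sprague-Dawley rats given 20 mg/kg i.v. in saline through an indwelling jugular vein cannula, which was also used for serial blood sampling over 6 h. Plasma drug measured by agar well diffusion bioassay with Micrococcus luteus ATCC9241 (detection limit 3.2 μg/mL plasma). AUC by Simpson's rule.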

[15] = Maximum concentration reached following intravenous administration in male rat; format: ADME, organism-based; set-up: route intravenous; settings: in vivo; outline: as §3
Bacteroides fragilis [16] = experiment: Antibacterial activity against anaerobic; format: functional; outline: as §1

Row | Compound | MIC (Eikenella corrodens) | MIC (Phocaeicola vulgatus) | MIC [1] | MIC [2] | MIC [3] | MIC (Bacteroides fragilis [4]) | MIC (Bacteroides fragilis [6]) | MIC (Clostridioides difficile) | MIC (Clostridium perfringens) | MIC (Clostridium septicum) | MIC (Escherichia coli) | MIC [7] | MIC (Klebsiella aerogenes) | MIC [8] | MIC [9] | MIC (Haemophilus influenzae) | MIC (Klebsiella pneumoniae) | MIC [10] | MIC [11] | MIC (Pseudomonas aeruginosa) | also measured
1 | CO/N=C(\C(=O)N[C@@H]1C(=O)N2C(C(=O)O)=C(Sc3ncc(C#N)s3)CC[C@H]12)c1csc(N)n1 | > 128 µg/mL | 16 µg/mL (≈ 31.6 µM) | 4 µg/mL (≈ 7.91 µM) | 0.25 µg/mL (≈ 0.494 µM) | 32 µg/mL (≈ 63.3 µM) | > 128 µg/mL | > 128 µg/mL | 0.06 µg/mL (≈ 0.119 µM) | 0.25 µg/mL (≈ 0.494 µM) | 1 µg/mL (≈ 1.98 µM) | 0.5 µg/mL (≈ 0.989 µM) | 16 µg/mL (≈ 31.6 µM) | 0.5 µg/mL (≈ 0.989 µM) | 2 µg/mL (≈ 3.96 µM) | 0.25 µg/mL (≈ 0.494 µM) | 0.125 µg/mL (≈ 0.247 µM) | 0.25 µg/mL (≈ 0.494 µM) | 0.5 µg/mL (≈ 0.989 µM) | 0.03 µg/mL (≈ 0.0593 µM) | 128 µg/mL (≈ 253 µM) | MIC (Bacteroides fragilis [5]): 16 µg/mL (≈ 31.6 µM); MIC [12]: 0.25 µg/mL (≈ 0.494 µM); MIC (Anaerococcus prevotii): 0.5 µg/mL (≈ 0.989 µM); MIC (Cutibacterium acnes): 0.03 µg/mL (≈ 0.0593 µM); MIC [13]: 1 µg/mL (≈ 1.98 µM); MIC (Streptococcus pneumoniae): 0.008 µg/mL (≈ 0.0158 µM); MIC (Staphylococcus aureus): 0.25 µg/mL (≈ 0.494 µM)
2 | Nc1nc(/C(=N/OCCF)C(=O)N[C@@H]2C(=O)N3C(C(=O)O)=C(Sc4ncc([N+](=O)[O-])s4)CC[C@H]23)cs1 | 8 µg/mL (≈ 14.3 µM) | 1 µg/mL (≈ 1.79 µM) | ≤ 0.5 µg/mL | 2 µg/mL (≈ 3.59 µM) | 1 µg/mL (≈ 1.79 µM) | 4 µg/mL (≈ 7.17 µM) | 4 µg/mL (≈ 7.17 µM) | 4 µg/mL (≈ 7.17 µM) | 1 µg/mL (≈ 1.79 µM) | 1 µg/mL (≈ 1.79 µM) | 0.5 µg/mL (≈ 0.897 µM) | 4 µg/mL (≈ 7.17 µM) | 1 µg/mL (≈ 1.79 µM) | 1 µg/mL (≈ 1.79 µM) | ≤ 0.5 µg/mL | 0.008 µg/mL (≈ 0.0143 µM) | 0.008 µg/mL (≈ 0.0143 µM) | ≤ 0.5 µg/mL | ≤ 0.5 µg/mL | > 128 µg/mL | AUC [14]: 11100 ng·h/mL; MIC (Bacteroides fragilis [5]): 1 µg/mL (≈ 1.79 µM); MIC [12]: ≤ 0.5 µg/mL; MIC (Anaerococcus prevotii): ≤ 0.5 µg/mL; MIC (Cutibacterium acnes): ≤ 0.5 µg/mL; MIC [13]: 1 µg/mL (≈ 1.79 µM); MIC (Streptococcus pneumoniae): 0.008 µg/mL (≈ 0.0143 µM); MIC (Staphylococcus aureus): 0.125 µg/mL (≈ 0.224 µM); Cmax [15]: 54.2 µg/mL
3 | CO[C@@]1(NC(=O)C2SC(=C(C(N)=O)C(=O)O)S2)C(=O)N2C(C(=O)O)=C(CSc3nnnn3C)CS[C@@H]21 (stereo not given in full) [CEFOTETAN] | 8 µg/mL (≈ 13.9 µM) | 4 µg/mL (≈ 6.95 µM) | 1 µg/mL (≈ 1.74 µM) | 128 µg/mL (≈ 222 µM) | 128 µg/mL (≈ 222 µM) | 8 µg/mL (≈ 13.9 µM) | 8 µg/mL (≈ 13.9 µM) | 16 µg/mL (≈ 27.8 µM) | 1 µg/mL (≈ 1.74 µM) | 4 µg/mL (≈ 6.95 µM) | 0.125 µg/mL (≈ 0.217 µM) | 4 µg/mL (≈ 6.95 µM) | 8 µg/mL (≈ 13.9 µM) | 128 µg/mL (≈ 222 µM) | > 128 µg/mL | 1 µg/mL (≈ 1.74 µM) | 0.125 µg/mL (≈ 0.217 µM) | 128 µg/mL (≈ 222 µM) | 8 µg/mL (≈ 13.9 µM) | > 128 µg/mL | MIC (Bacteroides fragilis [5]): 8 µg/mL (≈ 13.9 µM); MIC [12]: 1 µg/mL (≈ 1.74 µM); MIC (Anaerococcus prevotii): 8 µg/mL (≈ 13.9 µM); MIC (Cutibacterium acnes): 1 µg/mL (≈ 1.74 µM); MIC [13]: 16 µg/mL (≈ 27.8 µM); MIC (Streptococcus pneumoniae): 4 µg/mL (≈ 6.95 µM); MIC (Staphylococcus aureus): 8 µg/mL (≈ 13.9 µM)
4 | CO[C@@]1(NC(=O)Cc2cccs2)C(=O)N2C(C(=O)O)=C(COC(N)=O)CS[C@@H]21 [CEFOXITIN] | 4 µg/mL (≈ 9.36 µM) | 8 µg/mL (≈ 18.7 µM) | 2 µg/mL (≈ 4.68 µM) | 4 µg/mL (≈ 9.36 µM) | 8 µg/mL (≈ 18.7 µM) | 8 µg/mL (≈ 18.7 µM) | 8 µg/mL (≈ 18.7 µM) | 32 µg/mL (≈ 74.9 µM) | 2 µg/mL (≈ 4.68 µM) | 4 µg/mL (≈ 9.36 µM) | 2 µg/mL (≈ 4.68 µM) | 8 µg/mL (≈ 18.7 µM) | > 128 µg/mL | 8 µg/mL (≈ 18.7 µM) | ≤ 0.5 µg/mL | 2 µg/mL (≈ 4.68 µM) | 1 µg/mL (≈ 2.34 µM) | 2 µg/mL (≈ 4.68 µM) | 2 µg/mL (≈ 4.68 µM) | > 128 µg/mL | MIC (Bacteroides fragilis [16]): 4 µg/mL (≈ 9.36 µM); MIC [12]: ≤ 0.5 µg/mL; MIC (Anaerococcus prevotii): 1 µg/mL (≈ 2.34 µM); MIC (Cutibacterium acnes): 2 µg/mL (≈ 4.68 µM); MIC [13]: 4 µg/mL (≈ 9.36 µM); MIC (Streptococcus pneumoniae): 0.5 µg/mL (≈ 1.17 µM); MIC (Staphylococcus aureus): 4 µg/mL (≈ 9.36 µM)
